Compound activity deposited in PubChem by Sanford-Burnham Center for Chemical Genomics.
SENP6 inh: blocks the human protease SENP6. Q9GZR1. 330,000 tested, 1.8% active. Recombinant SENP6 catalytic domain, aminoluciferin luminescence. AID 2599. inhibition, % at 10 µM;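 active means inhibition above about 50% at the single tested dose, limit read from the data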
Target sequence (Q9GZR1 628-1112 limits assumed): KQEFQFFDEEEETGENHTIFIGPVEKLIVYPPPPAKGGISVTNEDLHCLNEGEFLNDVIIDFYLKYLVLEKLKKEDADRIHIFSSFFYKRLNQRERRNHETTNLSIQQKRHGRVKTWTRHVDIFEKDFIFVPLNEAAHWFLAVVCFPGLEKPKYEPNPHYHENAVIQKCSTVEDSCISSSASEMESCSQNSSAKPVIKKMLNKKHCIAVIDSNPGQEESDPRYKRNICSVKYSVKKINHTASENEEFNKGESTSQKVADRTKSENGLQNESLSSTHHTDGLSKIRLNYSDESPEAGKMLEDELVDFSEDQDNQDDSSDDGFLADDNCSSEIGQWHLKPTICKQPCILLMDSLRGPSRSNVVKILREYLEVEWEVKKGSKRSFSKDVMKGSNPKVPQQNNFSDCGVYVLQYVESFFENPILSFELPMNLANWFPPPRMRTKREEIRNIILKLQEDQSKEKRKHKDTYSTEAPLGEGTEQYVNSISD
SENP8 block-1: inhibitors of human SENP8 protease; Q96LD8; inhibition, % at 20 µM; recombinant SENP8, Nedd8 substrate fluorescence; 360,000 tested, 0.64% active; in the data active means inhibition mostly above about 40%, no sharp cut-off; inactive means mostly below about 27%
SENP8 block-2: SENP8 protease inhibition. Q96LD8. purified SENP8, Z-RLRGG-aminoluciferin cleavage, luminescence. inhibition, % at 10 µM. 330,000 tested, 1.2% active; in the data active means inhibition above about 50%
SENP7 block: SENP7 protease inhibition | recombinant SENP7, Z-RLRGG-aminoluciferin luminescence, 40 min | inhibition, % at 5 µM | 330,000 tested, 1.5% active;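 active means inhibition above about 50% at the single test dose, limit read from the data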
SENP1 inh: SENP1 (human) catalytic domain inhibition; recombinant SENP1 catalytic domain, CyPet-SUMO1-YPet FRET cleavage; inhibition, % at 10 µM; 360,000 tested, 0.21% active;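 active means inhibition at least 30% at 10 µM, raw YFP signal under a set limit, fluorescence ratio 0.5 to 1.5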
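Test system: recombinant human SENP1 catalytic domain, His6-tagged / Medium: pH 8 Tris buffer with EDTA, NaCl, BME, BSA, NP40, catalase / Also added: SUMO1 FRET substrate flanked by Cypet and Ypet, 25 nM / Times: 50 min reaction at room temperature / Signal: FRET, CFP and YFP emission / Control set: no-enzyme low control and enzyme-plus-DMSO high control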
SENP8 conf: human SENP8 inhibition, confirmed; shares compounds with SENP7 block; Recombinant SENP8, Z-RLRGG-aminoluciferin luminescence, 60 min; inhibition, % at 12.5 µM; 6,200 tested, 40% active; AID 488912;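 active means mean inhibition across replicates above about 50%, limit read from the data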
SENP6 confirm: human SENP6 inhibition, confirmed; shares compounds with SENP7 block; recombinant SENP6, Z-RLRGG-aminoluciferin luminescence; inhibition, % at 12.5 µM; 6,200 tested, 58% active
SENP7 confirm: confirmation of human SENP7 protease inhibitors; shares compounds with SENP7 block; 6,200 tested, 69% active; inhibition, % at 12.5 µM; recombinant SENP7, Z-RLRGG-aminoluciferin luminescence, 40 min
Casp3 select: inhibits human caspase-3 in SENP selectivity test. AID 488918. shares compounds with SENP7 block. purified caspase-3, Z-DEVD-aminoluciferin luminescence, 60 min. 6,200 tested, 60% active. inhibition, % at 12.5 µM;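 active means mean inhibition above about 50%, limit read from the data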
SENP luc ctr: luminescence interference (SENP counter-screen). shares compounds with SENP7 block. 6,200 tested, 39% active. inhibition, % at 12.5 µM. Pre-incubated SENP8/Z-RLRGG-aminoluciferin, luciferase luminescence interference;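 active means mean inhibition above about 50% when retested at one dose, limit read from the data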
A number is an active result; 0 = inactive; - = no result shown. Compounds with a hit are over-represented: about 2.5% of the library has one in this group of screens.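 How the source made its calls, unless noted: active means mean inhibition above about 50% in the one-dose retest (limit read from the data); inactive means the rest.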

SMILES	SENP6 inh	SENP8 block-1	SENP8 block-2	SENP7 block	SENP1 inh	SENP8 conf	SENP6 confirm	SENP7 confirm	Casp3 select	SENP luc ctr
COC(=O)c1oc2ccc(Cl)cc2c1N	53.3	0	0	0	0	0	0	69.1	58.3	0
Nc1ccc(-c2nc3cc([N+](=O)[O-])ccc3o2)cc1	63	0	0	56	0	0	0	85	54	0
O=C(OCC(=O)N1CCN(c2ccccc2)CC1)c1cccs1	0	0	0	0	0	-	-	-	-	-
CCc1ccc(CCC(=O)Nc2nccs2)o1	0	0	0	0	0	-	-	-	-	-
N#Cc1c(N(CCO)CCO)nc(N)c2c(N)nc3c(c12)CC(=O)N3CC1CCCO1 (stereo not given)	0	0	67.5	0	0	0	0	0	0	0
C/C(=N\Nc1nncc2ccccc12)c1cccc(OC(F)F)c1	97.4	0	89.3	100.5	0	67.6	74.8	82.3	75.2	0
O=C(O)CCN1C(=O)/C(=C\c2cccc(Oc3ccccc3)c2)SC1=S	97	0	96	62	0	0	101	104	0	90
O=C(c1ccc(-c2nnc(-c3ccccc3)o2)cc1)N1CCCCCC1	96.1	0	88.3	93.1	0	0	0	59.9	69.2	0
CC(C)C(=O)NC(c1ccccc1)c1cc([N+](=O)[O-])c2cccnc2c1O (stereo not given)	0	0	0	0	0	-	-	-	-	-
Cc1ccc(-c2nnc(-c3ccccc3)o2)cc1	92.2	0	82.2	92.7	0	0	80.5	95.6	86.4	53.5
O=C(c1ccccc1)N1CCN(c2ccc([N+](=O)[O-])c(NCc3cccnc3)c2)CC1	0	0	0	0	0	-	-	-	-	-
COCc1nnc(NC(=O)c2sc3ccccc3c2Cl)s1	55.0	0	0	0	0	0	0	76.2	61.0	65.9
COc1ccc(OCC(=O)Nc2nccs2)cc1	0	0	62.4	82.6	0	77.6	79.1	95.4	92.9	79.1
O=C(NCc1ccc2c(c1)OCO2)C1CC(=O)N(CCc2ccc(Cl)cc2)C1 (stereo not given)	0	0	0	0	0	-	-	-	-	-
COc1ccc(Cl)cc1S(=O)(=O)NCc1cccs1	0	0	0	0	0	-	-	-	-	-
Cc1cc(C(=O)COC(=O)c2cccnc2Cl)c(C)n1CC1CCCO1 (stereo not given)	90	0	90	93	0	95	96	101	98	80
Cc1ccc(NC(=O)C(=O)NNC(=O)c2cccs2)cc1	57	0	55	0	0	0	0	79	83	0
CCCS(=O)(=O)c1c(S(=O)(=O)CCC)c2c3ccccc3ccn2c1C(N)=O	0	0	0	0	0	-	-	-	-	-
N#Cc1c(N2CCCC(O)C2)nc(N)c2c(N)nc3c(c12)CC(=O)N3C12CC3CC(CC(C3)C1)C2 (stereo not given)	96	0	97	64	0	0	0	0	0	0
N=c1oc2cc(O)ccc2cc1C(=O)Nc1ccc(Cl)cc1	54.7	0	54.5	0	0	0	0	0	0	0
O=C(COC(=O)c1cccs1)c1ccc2c(c1)OCCO2	95	0	80	0	0	99	99	102	97	97
N/C(=N\OC(=O)c1ccco1)c1ccccn1	76	0	0	78	0	62	62	91	92	76
CCCNC(=O)c1cc(C2CCCCN2C(=O)c2ccc(OC)cc2)on1 (stereo not given)	-	0	-	-	0	-	-	-	-	-
Nc1nc2ccc([N+](=O)[O-])cc2[nH]1	0	0	0	0	0	-	-	-	-	-
O=C(O)c1ccc(-c2noc(-c3ccccc3C(F)(F)F)n2)cc1	81.8	0	66.8	0	0	0	0	0	0	0
SMILES	SENP6 inh	SENP8 block-1	SENP8 block-2	SENP7 block	SENP1 inh	SENP8 conf	SENP6 confirm	SENP7 confirm	Casp3 select	SENP luc ctr
Clc1ccccc1CN1CCN(/N=C/C=C/c2ccco2)CC1	0	0	0	0	0	-	-	-	-	-
Cc1c(N=C2N=C(NC(=O)NC(C)(C)C)c3ccccc32)c(=O)n(-c2ccccc2)n1C	0	0	0	0	0	-	-	-	-	-
COc1cc(/C=N/NS(=O)(=O)c2ccc(C)c([N+](=O)[O-])c2)ccc1O	0	0	0	0	0	-	-	-	-	-
O=C(COc1ccc(Cl)cc1)Nc1cccc(-c2ccc(N3CCOCC3)nn2)c1	54	0	0	68	0	0	0	0	0	0
Brc1ccccc1/C=N/Nc1ccc2ccccc2n1	74.6	0	0	70.0	0	0	77.8	91.1	53.0	0
CCOC(=O)c1ccc(N2N=C(C)/C(=C/C=C/c3ccco3)C2=O)cc1	0	0	0	0	0	-	-	-	-	-
Cc1ccsc1C=C1C(=O)c2ccccc2C1=O	0	0	0	69	0	74	66	79	69	0
C1CN(c2nc3nonc3nc2N2CCSCC2)CCO1	0	0	0	0	0	-	-	-	-	-
COc1cc(C=O)ccc1OCc1ccccc1Br	75.3	0	70.0	66.0	0	0	67.8	88.6	69.0	73.4
Brc1ccc(/C=N/Nc2ccc3ccccc3n2)cc1	78.0	0	62.3	58.6	0	0	0	0	0	0
CCn1c(SCC(=O)Nc2ccc(N(C)C)cc2)nnc1-c1ccco1	0	0	0	0	0	-	-	-	-	-
COC(=O)c1ccc(Nc2c([N+](=O)[O-])c(=O)oc3ccccc23)cc1	0	0	0	0	0	-	-	-	-	-
Clc1ccccc1/C=C/c1ccnc2ccccc12	0	0	0	0	0	-	-	-	-	-
Cc1cccc(C(=O)Nc2ccccc2SCC2CSc3nc4ccccc4c(=O)n32)c1 (stereo not given)	0	0	0	0	0	-	-	-	-	-
Oc1ccc(F)cc1-c1cc(-c2ccc3c(c2)OCCO3)n[nH]1	87.7	0	84.4	75.5	0	87.5	88.1	100.1	58.9	56.7
Cc1cc(C(=O)COC(=O)C2=COCCO2)c(C)n1-c1ccccc1	85	0	83	85	0	83	83	96	88	78
CCOC(=O)c1ccc(S(=O)(=O)N2CCN(c3ccccn3)CC2)cc1	0	0	0	0	0	-	-	-	-	-
Cc1nnc(NC(=O)C2CSC3(C)CCC(=O)N23)s1 (stereo not given)	0	0	0	0	0	-	-	-	-	-
CCC(C)(C)NC(=O)CN(Cc1ccc(OC)cc1)C(=O)CCC(=O)Nc1nccs1	0	0	0	0	0	-	-	-	-	-
CCc1ccc2oc(C(=O)Nc3cccnc3)c(C)c2c1	63.7	0	0	69.0	0	0	67.3	91.6	55.1	0
N/C(=N\OC(=O)c1ccc(Br)cc1)c1ccccc1	93	0	94	99	0	81	96	102	97	53
O=C(NC(=S)Nc1ccc(S(=O)(=O)Nc2nccs2)cc1)c1cccc(F)c1	63.1	0	0	0	0	0	0	0	0	0
